Here are results for one compound from paper PMC10951545 (Heliyon, 2024).

For data set [1], the system named is ventilator-associated pneumonia caused by multidrug-resistant bacteria. Briefly: Evaluation of clinical efficacy. The data set is classed as in vivo, patients. The following applies: control group (polymyxin B alone), n = 28.
A further data set in a line: Complications. The data set is classed as in vivo. The following applies: number of patients (%). An outline of the steps:
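ICU patients with severe pulmonary infection were given IV polymyxin B sulfate as an approx. 1 h drip (loading 15,000 U/Kg, then 20,000 U/Kg/d in two doses), either alone or with CVVH (35 ml/kg/h, blood flow 200 ml/min). The incidence of skin pigmentation, nephrotoxicity and 28-day mortality was recorded per group, and the groups were compared.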

[2] abbreviates: control group (polymyxin B alone), n = 28.
Setting [3] is: observation group (polymyxin B + CRRT), n = 7.

The structures appear in SMILES notation. Where a SMILES comes first, the peptide text is derived from it. Bridges are numbered along the chain shown (N, C = ends). [ ]: non-standard residue; d: D form. The star is where a group is joined. X1 = CC[C@H](C)CCCCC(=O)*; Dab = NCC[C@H](N)C(=O)O

Compound `CC[C@H](C)CCCCC(=O)N[C@@H](CCN)C(=O)N[C@H](C(=O)N[C@@H](CCN)C(=O)N[C@H]1CCNC(=O)[C@H]([C@@H](C)O)NC(=O)[C@H](CCN)NC(=O)[C@H](CCN)NC(=O)[C@H](CC(C)C)NC(=O)[C@@H](Cc2ccccc2)NC(=O)[C@H](CCN)NC1=O)[C@@H](C)O` [polymyxin B] (X1-[Dab]T[Dab][Dab][Dab][dF]L[Dab][Dab]T; lactam 4-C) registered a response rate in data set [1] of 50.00%. Also, in “Complications” (setting [2]), the 28-day mortality is listed as 8 (28.57), the Nephrotoxicity is on record as 6 (21.43) and the Skin pigmentation was 3 (10.71). In “Complications” (setting [3]), the 28-day mortality is 4 (57.14), the Nephrotoxicity is listed as 1 (14.29) and the Skin pigmentation is 2 (28.57).
